In the library only some 1.8% were active in any assay of this set; here they are far more common.
Autophagy HCS – autophagy modulators in MEF cells, primary screen, imaging, high-content, MEF GFP-LC3; MEF GFP-LC3 puncta imaging; test concentration mostly 10 µM; calls only at 10 µM (by protocol); 0.98% of 190,000 active;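 active = percentage of spot-positive cells more than 3 SD above its plate mean, without a fluorescence outlier flag or 80% toxicity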;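 also: spot-positive cell cutoff set from DMSO-treated cells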
L929 necroptosis – inhibitors of zVAD-triggered necroptosis, primary screen, L929 cells; viability rescue, % at 10 µM; 0.38% of 220,000 active; L929 zVAD necroptosis rescue, ATP luminescence, 24 h; with zVAD 60 µM;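 active = activation, scaled between plate controls, above about 75%, limit read from the data; inactive = activation under that limit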;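 also: 0% = zVAD with DMSO and 100% = DMSO alone without zVAD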
TNF necrop inh – inhibitors of TNF-alpha triggered necroptosis, primary screen, cell-based, Jurkat FADD-/-, single concentration; Jurkat FADD-/- TNF necroptosis rescue, ATP luminescence, 24 h; 0 = TNF only, 100 = no-TNF cells; activation (protection from cell death), % at 10 µM; 0.068% of 220,000 active; AID 463075, 2010;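 active = activation, meaning protection from cell death, of at least 50% relative to plate controls; inactive = activation below 50%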;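 also: necroptosis triggered by 40 ng/mL TNF-alpha added together with compound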
Mdm2 ligase inh – MDM2-luciferase reporter signal enhancers, primary screen, MDM2 E3 ligase inhibitor project, cell-based, luminescence, 1536-well; E3 ubiquitin-protein ligase Mdm2 (Homo sapiens), Q00987; cell-based MDM2 ubiquitination luciferase reporter, 2 h; 0 = plate control, 100 = twice control, blank-subtracted; signal enhancement, % at 5 µM; 0.11% of 210,000 active; AID 1230, 2008;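 active = signal enhancement of 30% or more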;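 also: luminescence tracks abundance of the self-degrading MDM2-luciferase fusion protein; higher signal means inhibition of MDM2 E3 ligase activity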
Target sequence (Q00987 whole entry, looked up, the tested form may be a part): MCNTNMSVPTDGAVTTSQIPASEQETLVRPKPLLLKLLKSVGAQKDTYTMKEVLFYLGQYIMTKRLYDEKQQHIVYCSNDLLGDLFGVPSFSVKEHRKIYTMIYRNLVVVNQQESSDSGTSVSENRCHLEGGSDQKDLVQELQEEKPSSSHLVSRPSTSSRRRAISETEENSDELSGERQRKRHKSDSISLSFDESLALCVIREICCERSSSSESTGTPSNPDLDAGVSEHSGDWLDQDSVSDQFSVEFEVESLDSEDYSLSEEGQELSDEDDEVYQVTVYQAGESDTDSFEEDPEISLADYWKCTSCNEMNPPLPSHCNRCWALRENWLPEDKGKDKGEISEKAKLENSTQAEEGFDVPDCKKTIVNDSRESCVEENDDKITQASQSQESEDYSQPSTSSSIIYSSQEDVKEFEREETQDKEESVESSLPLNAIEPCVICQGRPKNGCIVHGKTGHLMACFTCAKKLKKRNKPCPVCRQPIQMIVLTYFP
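Buffer or medium: Cells held in DMEM | Assay system: Stable mammalian line carrying autodegrading MDM2–luciferase fusion reporter | Quantity: 2000 cells/well | Times: 4 h settle plus 2 h compound, 37 °C | Doses: One concentration, 5 µM, with 0.2% DMSO | Technique: Luminescence with SteadyLite reagent, 15 min at room temperature | Benchmarks: Plate controls and plate blanks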
Dynein cargo inh – inhibitors of GR-EGFP nuclear translocation, primary screen, dynein cargo transport inhibitor project, imaging, high-content, 3617.4 mouse cells; AID 1381, 2008; test concentration mostly 20 µM; stimulated with dexamethasone, 1 µM; active compounds read low; 0.47% of 220,000 active; z-score, hits read low;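 active = plate z-score of nuclear minus cytoplasmic receptor signal below a set negative limit, without overly bright fluorescence or cell loss, cut at about -3.5 in these data, passing the limit was not always enough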;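 also: z-score of nuclear minus cytoplasmic ring GR-EGFP intensity difference per well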
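Buffer or medium: tet-free, stripped-serum medium; reagent: dexamethasone at 1.0 µM final, 30 min; incubation: 48 h induction, 1 h compound, 30 min dex at 37 °C; measured by: formaldehyde fixation, Hoechst nuclear stain, 10x automated fluorescence imaging; read-out: nuclear-to-cytoplasmic GR-EGFP distribution per well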
* marks the source's active call; other numbers are inactive results; i = inactive; / = not tested or not shown; + = active, no number.

SMILES	Autophagy HCS	L929 necroptosis	TNF necrop inh	Mdm2 ligase inh	Dynein cargo inh
O=C1CCCCC/C1=N/Nc1ccc(OCc2ccccc2)cc1	/	-1	1	-17	-0.88
CCc1ccc(NC(=O)C(=O)NCc2ccccn2)cc1	i	1	2	-3	1.7
CC(NC(=O)C(=O)N/N=C/c1ccccc1)c1ccccc1 (stereo unspecified)	i	5	0	9	-0.75
Cc1ccc(S(=O)(=O)/N=C2/C=C(Sc3ncn[nH]3)C(=O)c3ccccc32)cc1	i	2	0	5	-3.7*
O=C(COc1ccccc1)NCC1CCCO1 (stereo unspecified)	i	0	-1	7	-1.1
CSc1ncc(Cl)c(C(=O)Nc2sc3c(c2C(=O)NCc2ccco2)CCCC3)n1	+	0	1	-4	-0.46
O=C1S/C(=C\c2ccc(N3CCOCC3)o2)C(=O)N1c1ccccc1	+	7	1	-4	-1.4
CCOC(=O)c1cn(CC)c2cc(Cl)c([N+](=O)[O-])cc2c1=O	i	-1	-1	-18	0.9
COCCn1c(=NC(=O)c2ccc(S(=O)(=O)N3CCCc4ccccc43)cc2)sc2cc(S(C)(=O)=O)ccc21	i	0	1	42*	-1
CC(NCCC(c1ccccc1)c1ccccc1)c1ccccc1 (stereo unspecified)	+	10	5	/	-0.4
CN(Cc1ccccc1)C(=O)N1CCOCC1	/	1	11	-8	0.26
CCOc1ccccc1NC(=O)Nc1ccc(Br)cn1	i	4	-1	-6	-0.3
Cc1ccc(Sc2ccc([N+](=O)[O-])cc2[N+](=O)[O-])nc1	i	1	7	-40	-0.92
CCn1c(=O)cc(SCC(=O)NCc2ccc(C)cc2)c2ccccc21	i	-1	-1	-25	2.9
CC(C)(C)c1ccc2c(c1)C(=O)c1ccccc1C2=O	i	28	-1	-40	-1
CCOC(=O)CSc1nc(=O)n2cccc(C)c2n1	+	2	1	-2	0.39
Cn1c(C(=O)c2ccncc2)cc2ccccc21	/	1	-3	0	0.45
O=C(NC1CCCCC1)C(c1ccc(F)cc1)N(Cc1ccco1)C(=O)CN1C(=O)c2ccccc2S1(=O)=O (stereo unspecified)	i	1	0	-10	0.031
N#CC1=C2SCC(O)(c3ccccc3)N2C(=O)CC1c1ccccc1 (stereo unspecified)	+	1	-9	-12	-0.52
COc1ccc(C2C(C#N)=C(N)N3C(=C2C#N)Sc2ccccc23)cc1 (stereo unspecified)	+	0	0	-11	-0.14
CCOC(=O)C1(CC/C(C)=N\NC(N)=O)CC(C)(C)OC1=O (stereo unspecified)	+	0	0	1	-0.89
CCOc1cc(NC(=O)c2ccco2)c(OCC)cc1NC(=O)COc1ccccc1C	+	0	-4	/	-0.62
O=C(c1ccc(COc2ccccc2Br)cc1)N1CCCCCC1	i	45	4	-11	-0.64
COC(=O)Cc1cc(OC)c(OC)cc1S(=O)(=O)N(C)C	i	0	-1	-6	-0.11
CCCC(C(=O)NCc1ccccc1)N(C(=O)Cn1nnc(-c2cccs2)n1)c1ccc2c(c1)OCCO2 (stereo unspecified)	+	0	1	/	-0.058
SMILES	Autophagy HCS	L929 necroptosis	TNF necrop inh	Mdm2 ligase inh	Dynein cargo inh
C/C(=N/NC(=O)c1ccoc1C)c1cccc(NC(=O)C2CC2)c1	i	2	2	-5	0.81
Cc1ccc(CN2CCSc3sccc3C2=O)cc1	i	12	83*	-7	0.25
CCOc1ccccc1N1CC(O)=C(c2nc3ccccc3s2)C1=N	+	0	-8	-15	-0.93
CCOC(=O)C(=NCCCN1CCOCC1)NNc1cccc(C(F)(F)F)c1	i	1	2	-21	0.37
CC(=O)Nc1cc(C(=O)NCCN2CCN(Cc3ccccc3)CC2)ccc1Sc1ccc(C)cc1	i	0	2	/	1.3
COCCNC(=S)NNc1ccccc1[N+](=O)[O-]	i	3	-1	-22	-0.79
O=c1[nH]cc([N+](=O)[O-])cc1Br	+	0	0	-16	0.32
O=C(Cn1ncc(Cl)c(Cl)c1=O)N1CCc2ccccc21	i	69	-15	-39	-3.5
CC(C)c1ccc(S(=O)(=O)/N=C2/C=C(Sc3ncn[nH]3)C(=O)c3ccccc32)cc1	i	2	-9	10	-5.3*
CC1=CC2=NC(=O)/C(=C\c3ccc(OC(=O)c4ccco4)cc3)C(=N)N2O1	i	2	2	-8	-0.48
CC1C/C(=C/c2ccccn2)C(=O)/C(=C/c2ccccn2)C1 (stereo unspecified)	i	32	-15	46*	-5.8*
O=C(NC1CCCCC1)c1cnn2c(C(F)(F)F)cc(-c3ccco3)nc12	i	0	-5	-14	-1.2
O=c1oc2ccccc2cc1-c1csc(Nc2nc3c(F)cccc3s2)n1	+	0	1	1	2.8
CCN(C(=O)COC(=O)/C=C/c1ccccc1)C1CCCCC1	i	4	1	-10	-0.44
N#CC(c1ccc(Cl)cc1)c1ccc2c(C(F)(F)F)cc(C(F)(F)F)nc2n1 (stereo unspecified)	+	0	-9	-6	1.9
S=C(Nc1ccccc1)N1N=CCC1c1ccccc1 (stereo unspecified)	i	3	91*	-10	-0.45
O=C(Nc1ccccc1)Nc1ccno1	/	0	1	-16	1.8
COc1ccc(NS(=O)(=O)c2cc(NC(=O)c3nc4nc(C)cc(C)n4n3)ccc2C)cc1	+	1	2	-3	-0.35
Cc1nn(Cc2ccccc2)c(N)c1-c1ccccc1	i	1	-1	-8	-0.77
Cc1ccc2cc(CN(CCN3CCOCC3)Cc3nnnn3Cc3ccco3)c(=O)[nH]c2c1C	+	0	-1	-7	2.8
CN(C)c1ccc(C(c2ccc(N(C)C)cc2)c2ccc([N+](=O)[O-])cc2)cc1	/	0	-1	-10	-0.55
CC(C)n1cc(/C=C2/NC(=O)N(c3cccc(Cl)c3)C2=O)c2ccccc21	+	0	1	4	-0.97
Cc1ccc(NC(=O)N2N=C(c3ccc(F)cc3)CC2c2ccc(F)cc2)cc1 (stereo unspecified)	i	0	1	6	-0.63
COc1ccc(C(=O)/C=C/C(=O)N(Cc2ccc(F)cc2)C(C(=O)NC2CCCCC2)c2ccncc2)c(O)c1 (stereo unspecified)	i	1	3	-9	0.52

Screens from PubChem.
